Screens: PubChem, several laboratories
Most compounds without a hit are left out; they make up all but 11% or so of the library.
TNAP act mid DEA = human TNAP enzyme activators, primary screen, biochemical, luminescent, intermediate phosphate acceptor level; Alkaline phosphatase, tissue-nonspecific isozyme (Homo sapiens), P05186; purified TNAP, CDP-star luminescence, 100 mM DEA, 30 min; stronger effect = higher value; scale: 0 levamisole-inhibited, 1 vehicle-only enzyme; activation factor at 20 µM; 64,000 tested, under 10 active;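 active = activation factor of at least 2 at 20 µM, relative to controls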
S1P1 ag-PAM = S1P1 agonists and agonism potentiators, primary screen, cell-based, primary and confirmation screens, CRE-bla reporter | activation, % at 9.5 µM | S1P1 CRE-bla cells, forskolin, beta-lactamase FRET, potentiator mode; S1P1 agonist co-added at EC20, 2 nM; 100% = saturating reference agonist, 0% = basal | 56,000 tested, 0.57% active | Sphingosine 1-phosphate receptor 1 (Homo sapiens), P21453 | AID 449, 2006;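 active = activation above a cutoff set at the mean activation of all tested compounds plus 3 SD, cut at about 54% in these data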;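 also: forskolin at 4 µM as EC80 and the EC20 agonist is SEW2871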
M1 agonist = M1 muscarinic receptor agonists, primary screen, CHO-M1 cells, Fluo-4 calcium, agonist mode; Muscarinic acetylcholine receptor M1; Fluo-4 calcium fluorescence; stronger effect = higher value; B-score at 10 µM; 64,000 tested, 3% active;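 active = fluorescence rise, raw or as B-score row- and column-corrected plate score, outside the 99.7% band of its plate's samples, either direction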
D1 mod = D1 CRE-luciferase signal change, two-sided – cell-based, HEK293 D1, dopamine EC30, D1 allosteric modulator project, primary screen. D(1A) dopamine receptor (Homo sapiens), P21728. dopamine EC30 potentiation; actives deviate in either direction. B-score at 10 µM. 58,000 tested, 5.9% active. AID 641, 2007;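 active = luminescence count or its row- and column-corrected plate score outside the 99.7% band of the plate's sample wells, on either side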
S1P3 ag = human S1P3 receptor agonists, primary screen, cell-based, primary and confirmation, NFAT-BLA reporter. Sphingosine 1-phosphate receptor 3 (Homo sapiens), Q99500. S1P3 NFAT-BLA reporter cells, agonism, FRET ratio; relative to 1 µM S1P, basal subtracted. activation, % at 4.5 µM. 60,000 tested, 0.1% active;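 active = activation above the screen-wide mean plus 3 SD, cut at about 4.5% in these data, passing the limit was not always enough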
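material = human S1P3 NFAT-BLA reporter CHO cells | schedule = 4 h compound at 37 °C, 2 h substrate at RT | measured by = fluorescent BLA substrate, ex 405 nm, em 460/535 nm ratio | controls = 1 µM S1P reference | replication = primary once, confirmation triplicate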
M1 antagonist = antagonists of rat M1 muscarinic receptor | Muscarinic acetylcholine receptor M1 (Rattus norvegicus), P08482 | CHO-M1 cells, Fluo-4 calcium, ACh EC80 antagonist mode; stronger effect = lower value | B-score at 10 µM | 64,000 tested, 3.4% active;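 active = calcium fluorescence response, raw or row-and-column corrected B-score, differing from the plate sample mean either way at a set confidence level, mostly lower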
M1 agonist conf = rat M1 muscarinic receptor agonists, confirmation, CHO-M1 cells, Fluo-4 calcium, duplicate retest; fluorescence change (max-min) at 10 µM; 1,700 tested, 19% active; Fluo-4 calcium fluorescence, agonist mode; actives lie on both sides; shares compounds with M1 agonist;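 active = fluorescence change differs from the solvent-only DMSO control mean at a set confidence level in both duplicate runs; inconclusive = differs from solvent-only control mean in just one of two runs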;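 also: an EC20 dose of acetylcholine follows compound addition during the same imaging run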
M4 agonist ctr = agonist activity at rat M4 receptor, confirmation, counter-screen for M1 allosteric modulator project, cell-based, agonist mode; 1,700 tested, 9% active; fluorescence change (max-min) at 10 µM; AID 1741, 2009; CHO M4/Gqi5 cells, Fluo-4 calcium fluorescence; actives lie on both sides; shares compounds with M1 agonist;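 active = fluorescence change differing from the plate's solvent-only control wells at 99.7% confidence in both duplicates, whether higher or lower; inconclusive = differs from solvent controls in only one of two duplicates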
Target sequence (P08485 whole entry, looked up): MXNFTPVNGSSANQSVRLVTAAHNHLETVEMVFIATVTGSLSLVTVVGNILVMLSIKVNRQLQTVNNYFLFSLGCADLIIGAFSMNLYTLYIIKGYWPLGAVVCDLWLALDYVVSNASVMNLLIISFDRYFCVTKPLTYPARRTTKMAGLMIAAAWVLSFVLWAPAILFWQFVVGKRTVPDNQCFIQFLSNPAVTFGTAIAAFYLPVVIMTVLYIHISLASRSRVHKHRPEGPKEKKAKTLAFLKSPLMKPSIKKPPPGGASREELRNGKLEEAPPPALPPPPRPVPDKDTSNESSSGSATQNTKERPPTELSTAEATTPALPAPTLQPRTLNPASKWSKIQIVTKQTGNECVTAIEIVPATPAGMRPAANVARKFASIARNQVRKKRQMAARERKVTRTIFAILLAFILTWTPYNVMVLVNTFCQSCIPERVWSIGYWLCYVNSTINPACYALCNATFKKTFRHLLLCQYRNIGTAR
Each line names hits and unclear results; the compound was inactive in the other large screens (follow-up assays come after a bar, where shown).

CN1CCN(CC(=O)Nc2nc(-c3ccccc3)cs2)CC1	none (no result: D1 mod)
CC(C)c1cc(=O)oc2c3c4c(cc12)CCCN4CCC3	M1 agonist 106 | M1 agonist conf 612 | M4 agonist ctr 614
COc1ccc(-c2nc(-c3ccc(NC(=O)c4ccc(Br)o4)cc3)no2)cc1OC	none
CC(C)(C)OC(=O)N1CC=C2C(C#N)=C(N)C(C#N)(C#N)C(c3cccs3)C2C1 (stereo not given)	M1 agonist 4.7 (no result: S1P1 ag-PAM, S1P3 ag) | M1 agonist conf inactive | M4 agonist ctr inconclusive
CC(C)N1CC=C2C(C#N)=C(N)C(C#N)(C#N)C(c3ccccc3)C2C1 (stereo not given)	M1 agonist 225 (no result: D1 mod) | M1 agonist conf 427 | M4 agonist ctr 400
CCOC(=O)c1nn(-c2ccc3c(c2)OCO3)cc1O	none
CCCCn1nnc(NC(=O)CC23CC4CC(CC(C4)C2)C3)n1	none
CCOn1c(=O)c(-c2ccc(OC)cc2)[n+]([O-])c2ccccc21	M1 agonist 5.2 | M1 agonist conf inconclusive | M4 agonist ctr inactive
CCN=C1SC(CC(=O)Nc2ccc(N3CCOCC3)cc2)C(=O)N1CC (stereo not given)	M1 agonist 2.84 | M1 agonist conf inconclusive | M4 agonist ctr inactive
CCOc1ccc(NC(=O)Nc2ccc3nccnc3c2)cc1	M1 agonist 9.64 | M1 agonist conf inactive | M4 agonist ctr inactive
Cc1ccc(-c2nc3nc4ccccc4nc3n2Cc2ccco2)cc1	none
COC(=O)C(NC(C)=O)(Nc1ccccc1)C(=O)OC	none (no result: D1 mod)
COc1ccc(OC)c(N/C(C)=C/C(=O)c2ccc(C)o2)c1	M1 agonist 5.88 (no result: S1P1 ag-PAM) | M1 agonist conf inconclusive | M4 agonist ctr inactive
Fc1ccccc1N1CCN(c2nc3ccccc3n3nnnc23)CC1	M1 agonist 12.4 | M1 agonist conf inconclusive | M4 agonist ctr inactive
Cc1ccc(-c2nc(C3CCN(S(C)(=O)=O)CC3)no2)cc1	none
O=C(c1ccco1)N1CCN(C(=O)C2CCCc3c2[nH]c2ccc(Cl)cc32)CC1 (stereo not given)	none
Cc1ccc(Cl)cc1N1CCN(C(=O)c2cc3c(=O)n(C)c4ccccc4c3n2C)CC1	M1 agonist 7.4, D1 mod -4 | M1 agonist conf inactive | M4 agonist ctr inactive
O=C(O)C1CCCN1c1ncnc2ccccc12 (stereo not given)	none (no result: S1P1 ag-PAM)
CCCCN(CCCC)c1nc2ccccc2nc1C(C#N)C(=O)NCCCOC (stereo not given)	M1 agonist 434, M1 antagonist -15.6 | M1 agonist conf 2697 | M4 agonist ctr 2698
CC1CCN(CC(=O)N2c3ccccc3CCc3ccccc32)CC1	none (no result: M1 agonist, M1 antagonist)
Cc1ccc(NC(=O)Cc2nn(C)c(=O)c3ccccc23)cc1F	M1 agonist 5.47 (no result: S1P1 ag-PAM, D1 mod, S1P3 ag) | M1 agonist conf inactive | M4 agonist ctr inconclusive
CCCCCCc1cc2cc(-c3nnc(-c4ccccc4O)o3)c(=O)oc2cc1O	M1 agonist 317, M1 antagonist 3.33 (no result: D1 mod) | M1 agonist conf 781 | M4 agonist ctr 843
CCOC(=O)C1=C(C)N=c2s/c(=C\c3cccn3C)c(=O)n2C1c1cccc(OC)c1OC (stereo not given)	M1 agonist 54.7 | M1 agonist conf inactive | M4 agonist ctr inactive
Cc1cc(-c2nnc(-c3cc4ccccc4oc3=O)o2)c(C)n1-c1ccccc1	none (no result: S1P1 ag-PAM, S1P3 ag)
